Bioassay records: PubChem BioAssay, several laboratories
NR1D1 modulator = modulators of Rev-erb alpha DNA binding, primary screen, biochemical, FITC-DNA, fluorescence polarization, uHTS; Nuclear receptor subfamily 1 group D member 1 (Homo sapiens), P20393; Rev-erbα–FITC-DNA binding, 90 min; activity, % at 10 µM; actives 0.79% (n = 370,000);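 active means activity above about 14%, limit read from the data; passing the limit was not always enough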;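 further: 0% = DMSO wells with 35 nM protein and 100% = DMSO wells with 750 nM protein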
Target sequence (P20393 whole entry, looked up): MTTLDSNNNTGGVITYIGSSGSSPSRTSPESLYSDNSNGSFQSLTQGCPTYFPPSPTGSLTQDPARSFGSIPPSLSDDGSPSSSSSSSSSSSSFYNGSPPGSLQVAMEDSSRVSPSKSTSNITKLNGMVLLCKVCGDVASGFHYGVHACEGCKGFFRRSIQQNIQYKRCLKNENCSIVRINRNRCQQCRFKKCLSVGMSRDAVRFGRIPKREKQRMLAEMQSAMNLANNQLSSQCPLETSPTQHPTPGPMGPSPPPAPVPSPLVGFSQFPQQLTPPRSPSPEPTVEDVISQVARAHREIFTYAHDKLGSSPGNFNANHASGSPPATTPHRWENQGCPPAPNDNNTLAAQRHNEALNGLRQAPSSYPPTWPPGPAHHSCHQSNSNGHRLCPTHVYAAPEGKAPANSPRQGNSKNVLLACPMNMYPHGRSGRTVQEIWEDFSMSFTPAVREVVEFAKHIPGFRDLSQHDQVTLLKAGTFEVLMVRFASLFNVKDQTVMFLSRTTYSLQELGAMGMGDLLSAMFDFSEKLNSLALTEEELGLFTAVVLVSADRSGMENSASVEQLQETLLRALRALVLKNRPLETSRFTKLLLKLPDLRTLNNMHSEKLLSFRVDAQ
CSN inh = inhibitors of CSN-mediated cullin deneddylation, primary screen, biochemical, fluorescence polarization, uHTS; COP9 signalosome complex subunit 5 (Homo sapiens), Q92905; Purified CSN, SCF-Nedd8-OG deneddylation; inhibition, % at 12.5 µM; actives 0.38% (n = 360,000); AID 651999, 2013;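 active means pattern-corrected inhibition above about 35%, with an unprinted fluorescence ratio check between 0.5 and 1.5, limit read from the data, passing the limit was not always enough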;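 further: 0% = enzyme with substrate and 100% = substrate without enzyme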
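Assay system: purified human Csn5 enzyme expressed in HEK293T cells; Input: 0.24 nM Csn5 enzyme, final concentration; Reagent: 10 nM SCFSkp2-Nedd8OG; Compound dosing: 12.5 µM single point; Times: reaction 90 min, room temperature; Technique: fluorescence polarization readout.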
HNF4A DNA FP = change in binding of human HNF4A to DNA, primary screen, biochemical, fluorescence polarization, FITC-DNA | AID 1224865, 2016 | actives 0.3% (n = 360,000) | 1 h | activity change, % at 10 µM | Hepatocyte nuclear factor 4-alpha (Homo sapiens), P41235; in the data active means activity change above about 30%, passing the limit was not always enough
TPT1 inhibitor = Candida albicans TPT1 enzyme inhibitors, primary screen, biochemical, fluorescence polarization; tRNA 2'-phosphotransferase TPT1 (Candida albicans SC5314); recombinant caTPT1, FP RNA substrate dephosphorylation; inhibition, % at 5 µM; actives 0.81% (n = 300,000);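 active means inhibition above the mean of all tested compounds plus 3 SD, set per screening campaign, cut at about 24% in these data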;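 further: plate controls were DMSO alone for no effect and ferristatin control at 100 nM for full effect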
Rev-erbA confirm = modulators of Rev-erb alpha DNA binding, confirmation, biochemical, FITC-DNA, fluorescence polarization, single point; shares compounds with NR1D1 modulator; 90 min; activation, % at 25 µM; actives 61% (n = 3,000);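 active means activation at or above a set limit, or at least 3 SD above the negative control mean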;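 further: 0% = 35 nM protein with DMSO and 100% = 750 nM protein high control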
RORg DNA counter = modulation of RORgamma DNA binding, dose response, counter-screen for Rev-erb alpha modulator project, biochemical, fluorescence polarization, FITC-DNA. shares compounds with NR1D1 modulator. purified RORgamma protein-FITC-DNA binding. IC50, µM. actives 8% (n = 910). AID 1259320, 2017;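 active means Compounds whose fitted half-maximal concentration for disrupting protein-DNA binding is below 10 micromolar; the record names Rev-erb in its text, so the target is in doubt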
* marks the source's active call; other numbers are inactive results; x = no result given. Sampled rows, rich in hits. Any-hit rate of the full collection: about 1.7%.

SMILES | NR1D1 modulator | CSN inh | HNF4A DNA FP | TPT1 inhibitor | Rev-erbA confirm | others
O=C(CNc1ccc(C(F)(F)F)cc1)Nc1cccc(S(=O)(=O)N2CCCCC2)c1 | 1 | -1 | 0 | x | x
O=C(/C=C/c1cn(CC(O)CN2CCCCC2)c2ccccc12)c1ccccc1 (centres undefined) | 4 | 11 | 2 | x | x
O=c1c2cc(F)ccc2[nH]c(=S)n1Cc1ccc(F)cc1 | 57* | -2 | 0 | 1 | 17*
CCOc1ccc(CNC(=O)CS(=O)(=O)Cc2nc(-c3ccc(OC)cc3)oc2C)cc1 | 26* | 8 | -1 | 1 | 8
O=C(COC(=O)c1ccccc1C(=O)c1ccc(Cl)cc1)NC(c1ccccc1)c1ccccc1 | 35* | 4 | -3 | 2 | 9
CC(=O)c1sc2nsc(SCCN3CCCCC3)c2c1N | 3 | 2 | 1 | -8 | x
Cc1ccc(S(=O)(=O)c2nnn3c2nc(NC2CCN(Cc4ccccc4)CC2)c2ccccc23)cc1C | x | 0 | 8 | 2 | x
N#Cc1ccc(C23CC4(C2)[C@H](CN(Cc2cccnc2)[C@@H]4c2ccccc2)C3c2ccccc2)cc1 (some centres undefined) | 23* | -4 | 6 | -1 | 29*
CC(C)C[C@H]1COc2cccc(F)c2S(=O)(=O)N1 | -5 | x | x | x | x
COc1ccc(-c2c(Cc3ccccc3)nc(NC(=O)c3ccccc3)n2C)cc1 | -9 | x | x | x | x
COc1ccc(NC(=O)CCc2nnc3ccc(NCc4ccco4)nn23)cc1 | -6 | 0 | 1 | -2 | x
COC(CNC(=O)c1ccc2c(=O)n(Cc3ccc4c(c3)OCO4)c(=S)[nH]c2c1)OC | 3 | -3 | 3 | x | x
CN(C(=O)COC(=O)c1cc(-c2ccc(Cl)s2)nc2ccccc12)C1CCS(=O)(=O)C1 (centres undefined) | 51* | -5 | 2 | 1 | 13
CSc1nc(-c2ccccc2)nc(NC(=O)c2ccccc2)c1C(C)=O | 1 | 5 | 6 | -2 | x
CCc1cc2c(=O)[nH]c(Cc3ccc(Cl)cc3)nc2s1 | 19* | -4 | 2 | 0 | 18*
CC(C)C[C@@H](CCCc1ccccc1)CCC(=O)N(c1ccccc1)c1ccccc1 | 7 | x | x | x | x
CCOC(=O)C(C)Sc1cc(CS(=O)(=O)c2ccccc2)nc(-c2ccccc2)n1 (centres undefined) | 29* | 1 | 3 | 2 | 36* | RORg DNA counter=>40
COc1ccc(C(=O)N2CCCC(CCC(=O)NCc3ccc(F)c(F)c3)C2)o1 (centres undefined) | 15* | -2 | -3 | 0 | -2
Cc1cc(CN2CCOCC2)c(O)c(C2(C)CCCCC2)c1 | 18* | 2 | 1 | 0 | 24*
CCCCCCc1cc2cc(C(=O)Nc3ccccc3)c(=O)oc2cc1O | 91* | 1 | 3 | -1 | 43* | RORg DNA counter=6.3*
CC(C)(C)OC(=O)N1CCC2CCN(S(C)(=O)=O)CC21 (centres undefined) | 1 | x | x | x | x
O=C(NCCCN1CCOCC1)NC1CCCCC1 | 1 | 4 | -4 | -6 | x
O=C(COc1ccc2c(-c3ccccc3)cc(=O)oc2c1)Nc1ccc(CCO)cc1 | 53* | 66* | 16 | -1 | 25*
N#Cc1c(-c2ccccc2)cc(-c2ccccc2)nc1SCc1nnc(-c2ccccc2)o1 | 50* | 9 | -3 | -3 | 24*
COc1ccc2c(c1)c(=O)oc1c(C)c(OCC(=O)N3CCc4ccccc4C3)ccc12 | 20* | 36* | -9 | 1 | -10
SMILES | NR1D1 modulator | CSN inh | HNF4A DNA FP | TPT1 inhibitor | Rev-erbA confirm | others
COc1ccc(CNC(=O)CN2C(=O)C3CCCN3c3ncc(Cl)cc32)cc1 (centres undefined) | 43* | -2 | 30 | 15 | 36*
CN1/C(=C\C=N\NC(=O)c2cccnc2)C(C)(C)c2ccccc21 | 3 | -2 | 4 | 0 | x
Cc1ccc(S(=O)(=O)c2cc3cc(Br)ccc3oc2=O)cc1 | 5 | 0 | 1 | -3 | x
COC(=O)[C@H](C(C)C)N1Cc2nnn(Cc3ccccc3)c2C=CS1(=O)=O | -1 | x | x | x | x
Cc1cccc(N2C(=O)CC(Sc3nc(-c4ccccc4)c4cc(Cl)ccc4n3)C2=O)c1 (centres undefined) | 20* | 6 | -3 | 5 | -14
CC(=O)C1=C(C)N(Cc2ccc(Br)cc2)C(=S)NC1c1cccc(F)c1 (centres undefined) | 8 | x | x | x | x
CCC(=O)NNC(=S)NC(=O)c1ccc(C)cc1 | -1 | -3 | 2 | -2 | x
O=C(O)c1cccc(NC(=S)NC(=O)c2ccc(-c3ccc(Cl)cc3)o2)c1 | 4 | 7 | 8 | 0 | x
O=C(/C=C/c1ccccc1)Nc1scc(-c2ccccc2)c1C(=O)O | -3 | -7 | 3 | x | x
OC(c1ccc(F)c(F)c1)c1nc(-c2ccc(Cl)cc2)cs1 (centres undefined) | -7 | 1 | 3 | x | x
O=C1NC(=Nc2cccnc2)S/C1=C\c1cccc(F)c1 | -7 | 13 | 17 | 22 | x
CC(=O)Nc1cccc(-c2nc3ccccc3s2)c1 | -1 | 0 | -1 | 0 | x
CC(C)(C)S(=O)(=O)N1C[C@H]2CC(=O)C=C2[C@@H]1CCO | -1 | x | x | x | x
O=S(=O)(O)c1cc(O)c2c(O)c(N=Nc3cc(Cl)ccc3O)c(S(=O)(=O)O)cc2c1 | x | 32 | -51 | -4 | x
CCN(CC)CCCNC(=O)CSc1nc2c(c(C(F)(F)F)n1)CCc1ccccc1-2 | -3 | 2 | 0 | -1 | x
NC(=O)c1cc2cc(Cc3ccccc3Cl)ccc2oc1=O | 20* | -6 | 2 | 3 | 17
Cc1ccc(-c2cc(C(=O)NCc3cnn(C)c3C)c3cc(Br)ccc3n2)cc1 | 32* | 6 | 0 | -8 | 11
Cc1cc(NC(=O)c2ccccc2F)nc2c1c(=O)oc1ccccc12 | 32* | 11 | 1 | -4 | 5
O=C(NCCCc1ccccc1)OC1CC2CC1[C@H]1CCCCN1C2 (some centres undefined) | -5 | x | x | x | x
Cc1cc2oc(C(=O)Nc3ccc(S(=O)(=O)Nc4ncccn4)cc3)c(C)c2cc1Cl | 22* | 4 | -1 | x | -4
O=C(CN1C(=O)c2cccc3cccc1c23)N1CCN(c2ccccc2)CC1 | 17 | 2 | 2 | 1 | x
CN(C)C(=O)C[C@H]1C[C@@H]2c3cc(NC(=O)NC4CCCC4)ccc3O[C@@H]2[C@@H](CO)O1 | 5 | x | x | x | x
COc1ccc2nc(C(F)(F)C(F)(F)F)c(C#N)c(N)c2c1 | 46* | 3 | -2 | -1 | 28*
CCCC(=O)Nc1ccc2c(c1)c1ccccc1n2CC | 2 | -15 | 0 | -2 | x
CCCCOc1ccc(C(=O)NC2CCCCN(C(C)C)C2=O)cc1 (centres undefined) | 4 | x | x | x | x
